Rows were chosen to be rich in hits. Some 7.4% of all compounds tested hit in one or more screens of this group.
M1 ag – M1 muscarinic receptor agonism; CHO-M1 cells, Fluo-4 calcium fluorescence, agonist mode; active compounds read high; B-score at 10 µM; hit rate 3% among 64,000;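 active means fluorescence rise, raw or as B-score row- and column-corrected plate score, outside the 99.7% band of its plate's samples, either direction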
S1P1 ag-PAM – activates or potentiates agonism at human S1P1 receptor; P21453; S1P1 CRE-bla cells, forskolin, beta-lactamase FRET, potentiator mode; S1P1 agonist co-added at EC20, 2 nM; 100% = saturating reference agonist, 0% = basal; activation, % at 9.5 µM; hit rate 0.57% among 56,000;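 active means activation above a cutoff set at the mean activation of all tested compounds plus 3 SD, cut at about 54% in these data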;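 further: forskolin at 4 µM as EC80 and the EC20 agonist is SEW2871; 100% = SEW2871 at its EC100 plus forskolin at EC80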
M1 antagonist – M1 muscarinic receptor (rat) antagonism; B-score at 10 µM; hit rate 3.4% among 64,000; CHO-M1 cells, Fluo-4 calcium, ACh EC80 antagonist mode; active compounds read low;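 active means calcium fluorescence response, raw or row-and-column corrected B-score, differing from the plate sample mean either way at a set confidence level, mostly lower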
Target sequence (P08482 whole entry, looked up): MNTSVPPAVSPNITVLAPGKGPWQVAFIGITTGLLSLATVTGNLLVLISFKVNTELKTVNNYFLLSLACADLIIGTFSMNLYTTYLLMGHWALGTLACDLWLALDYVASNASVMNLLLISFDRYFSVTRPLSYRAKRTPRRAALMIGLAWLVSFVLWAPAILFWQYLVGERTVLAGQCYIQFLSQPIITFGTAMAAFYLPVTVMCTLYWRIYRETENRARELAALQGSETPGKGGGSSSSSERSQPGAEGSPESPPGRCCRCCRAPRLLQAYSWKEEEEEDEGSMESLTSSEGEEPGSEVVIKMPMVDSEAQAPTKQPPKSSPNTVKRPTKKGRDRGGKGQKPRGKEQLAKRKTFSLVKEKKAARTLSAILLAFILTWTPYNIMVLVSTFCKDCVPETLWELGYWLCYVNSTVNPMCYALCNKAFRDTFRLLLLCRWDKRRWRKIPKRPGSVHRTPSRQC
JNK3 inh – inhibitors of human JNK3 kinase; purified JNK3 kinase activity, HTS; inhibition, % at 8 µM; hit rate 0.61% among 60,000; AID 746; in the data active means inhibition above about 17%;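 further: 0% = DMSO and 100% = reference inhibitor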
S1P3 agonist – S1P3 (human) receptor agonism; hit rate 0.1% among 60,000; Q99500; activation, % at 4.5 µM; S1P3 NFAT-BLA reporter cells, FRET ratio; relative to 1 µM S1P, basal subtracted;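 active means activation above the screen-wide mean plus 3 SD, cut at about 4.5% in these data, passing the limit was not always enough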
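Measure – % activation relative to 1 µM S1P (100%), per plate · System – stable CHO line with human S1P3, Gα16, NFAT-BLA reporter · Timing – cells plated overnight, compound 4 h 37 °C, substrate 2 h RT · Technique – fluorescent BLA substrate, ex 405 nm, em 460/535 nm ratio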
Jurkat viability – cytotoxic compounds reducing Jurkat cell viability | Jurkat E6.1 viability, ATP luminescence, 48 h | AID 463 | hit rate 1.2% among 56,000 | inhibition, % at 4 µM;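 active means inhibition above the mean inhibition of all tested compounds plus 3 SD, cut at about 28% in these data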
* = called active by the depositor; · = not tested or not shown.

SMILES	M1 ag	S1P1 ag-PAM	M1 antagonist	JNK3 inh	S1P3 agonist	Jurkat viability
O=C1CCN(Cc2nnnn2CC2CCCO2)c2ccccc2N1 (stereo not drawn)	-0.54	-7	0.38	9	-1	4
COc1ccc(C(=O)c2ccc(OC)c(OC)c2)cc1OC	0.73	-12	0.002	-1	1	-3
COc1cccc(-c2nc(N3CCC(C)CC3)c3ccccc3n2)c1O	-0.62	10	2.2*	2	1	·
C=CCc1c(C)nn(CC(=O)O)c1-c1ccccc1	-0.31	-9	1.3	-2	0	-6
Cn1c(=O)cc(OCCCC(=O)NCc2ccccn2)c2ccccc21	2	-28	0.15	4	0	-7
COc1cc(OC)c(C2CC(=O)N3CN(C)CSC3=C2C#N)cc1OC (stereo not drawn)	-0.56	-13	0.66*	2	0	0
Cc1ncsc1CCSc1nc2ccccc2c(=O)n1C	1.7	0	-0.19	9	-1	11
CCOc1ccc(C(C)(C)C)cc1S(=O)(=O)N1CCOCC1	-0.19	6	-1.3	-3	0	-3
COc1cc(C2C(C#N)=C(C)NC3=C2C(=O)c2ccccc23)cc(OC)c1OC (stereo not drawn)	1.4	-47	-0.58	0	-1	100*
CCOC(=O)C1(Nc2nccs2)Sc2ccccc2NC1=O (stereo not drawn)	0.48	33	-1.9	-7	0	83*
CCOC(=O)C1=C(N)n2c(s/c(=C\c3cccs3)c2=O)=C(C(=O)OCC)C1c1cccs1 (stereo not drawn)	-0.14	-3	-0.61	0	0	86*
O=C(c1ccc2c(c1)OCCCO2)c1cccs1	-0.25	4	-0.29	-4	-1	1
N#CC(C(=O)NC1CCCCC1)c1nc2ccccc2nc1N1CCOCC1 (stereo not drawn)	84*	-3	1.7	-1	0	0
CC(C)OC(=O)Cn1cnc2ccc(Br)cc2c1=O	0.59	8	-0.00036	-4	-2	-4
O=C1C2=C(SCCS2)C(=O)N1CCCO	7.9*	-3	0.1	9	-2	0
CCn1c(=O)c(C(=O)Nc2nc3ccccc3[nH]2)c(O)c2ccccc21	-0.18	55	0.02	4	0	29*
CCOC(=O)Cn1c(=O)oc2cc(S(=O)(=O)Nc3cccc(C)c3)ccc21	-1.8	5	-0.056	-1	-1	7
COc1ccc(CNc2cc(C)nc3ncnn23)c(OC)c1	1.1	60	-1.3	6	-1	80*
COc1ccccc1NC(=O)N(Cc1ccco1)Cc1cc2ccc(C)c(C)c2[nH]c1=O	1	2	-0.046	0	0	80*
N#CC1=C2SCC(O)(c3ccccc3)N2C(=O)CC1c1cccs1 (stereo not drawn)	-0.61	14	1.4	7	-1	79*
Cc1ccccc1-n1nc(C)c2cc(C(=O)NCc3cccnc3)sc21	-0.11	-6	-0.36	57*	0	8
Cc1cc2oc3c(c(=O)c2cc1C)C(c1ccc(C(C)C)cc1)N(CCCN1CCOCC1)C3=O (stereo not drawn)	-0.2	-5	-0.14	2	-1	6
Cc1nnc2ccc(Oc3ccc(-c4ccccc4)cc3)nn12	2.1	68*	-1.4	-3	-1	10
Cc1nn(CC(=O)NCc2cccnc2)c(=O)c2ccccc12	-0.57	-27	0.81	-7	-1	-6
O=C(Nc1nc(-c2ccc3c(c2)OCCO3)cs1)c1ccc(S(=O)(=O)N2CCCCC2)cc1	-0.35	8	-0.29	1	-1	72*
SMILES	M1 ag	S1P1 ag-PAM	M1 antagonist	JNK3 inh	S1P3 agonist	Jurkat viability
Cc1cccc(Cn2c(SCCN3CCCCC3)nc3c2c(=O)[nH]c(=O)n3C)c1	-0.036	-16	-3.6*	-2	0	-8
CCOC(=O)c1ccccc1NC(=O)Cn1c(-c2nonc2N)nc2ccccc21	1.1	-19	1.3	6	-2	98*
COc1ccc(C2CC(=O)c3cnc(NC(=O)c4ccccc4)nc3C2)c(OC)c1 (stereo not drawn)	-0.23	8	-0.053	-5	-2	6
Cc1cc(C(=O)CSc2nnnn2C)c(C)n1-c1cccc(F)c1	-0.31	93*	0.27	-3	3	5
O=C(Cc1ccc(-n2cccc2)cc1)NCc1cccs1	-1.2	6	0.71	1	-2	71*
CCc1c(C)sc(NC(=O)c2cc(-c3ccco3)on2)c1C#N	-0.31	92*	0.0098	9	-1	3
COc1cc(-c2nnc3sc(-c4ccccn4)nn23)cc(OC)c1OC	1.4	1	0.15	3	0	0
OC(COc1ccc(Br)cc1)CN1CCOCC1 (stereo not drawn)	-1.1	9	0.43	-5	0	0
O=C(Oc1ccc2c(c1)OCO2)c1cc2c(s1)CCC2	0.57	10	0.54	1	0	43*
COC(=O)c1ccc2c(c1)S(=O)(=O)NC(=NCc1ccco1)S2	-1	3	-0.88	7	0	-2
O=C(CC1Sc2ncnn2C1=O)Nc1ccc(Br)cc1 (stereo not drawn)	0.44	0	0.096	-3	0	-3
O=C(c1ccco1)N1CCN(C(c2ccccc2Cl)c2nnnn2Cc2ccco2)CC1 (stereo not drawn)	12*	18	-0.63	2	-1	3
CCCCCNC(=O)c1c(N)n(/N=C/c2ccco2)c2nc3ccccc3nc12	-0.72	-7	-0.41	-6	-1	·
O=C(OCC#CCSc1nc2ccccc2s1)c1ccco1	0.71	-10	-0.14	-7	-1	0
COc1ccc(CNC(=O)CSc2nnnn2Cc2ccccc2)cc1	-0.67	19	0.97	10	0	0
O=C(Cn1cnc2ccccc2c1=O)Nc1ccc(-c2nnc3n2CCCCC3)cc1	0.3	-48	-1.8	30*	0	4
Oc1[nH]c2ccccc2c1/C=N/c1nccs1	-0.71	-15	-1.2	27*	-1	2
Cc1cc(C)nc(NC(=O)c2cccc(Cl)c2)n1	0.0029	-14	0.61	0	-1	0
Cc1ccc(S(=O)(=O)c2c(N)n(CCN3CCOCC3)c3nc4ccccc4nc23)cc1C	-0.048	-12	-0.2	6	0	6
COC(=O)C1=C(N)Oc2cc(C)n(CCN3CCOCC3)c(=O)c2C1c1cccnc1 (stereo not drawn)	-1	14	-0.64	4	-1	-7
COc1ccc(-c2c3c([nH]c(=S)c2C#N)CCC3)cc1	-1.4	12	0.64	46*	-2	·
Cc1ccc(C)c(SCC(=O)Nc2nnc(-c3ccccc3)o2)c1	17*	9	0.0013	2	0	5
CCOc1ccccc1N1CCN(S(=O)(=O)c2cccc3nsnc23)CC1	0.75	4	-0.54	-7	-2	3

Screens: PubChem BioAssay, several laboratories
